Measured values taken from ChEMBL document CHEMBL3779799, “Antifibrotic and anticancer action of 5-ene amino/iminothiazolidinones” (Eur J Med Chem, 2016).

Key:
[1] = Cytotoxicity against human SF268 cells assessed as cell growth at 10^-4 M after 48 hrs by sulforhodamine B assay relative to control; assay type: functional; conditions: SF-268, 48 h, read-out: Activity
Outline: (§1)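 Cells were inoculated and preincubated 24–48 h, then exposed to a single dose of 10^-4 M for 48 h. SRB protein staining was the endpoint, and growth percent was calculated versus untreated controls.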

[2] = system: HFL1; assay: Antifibrotic activity in HFL1 cells assessed as inhibition of cell viability after 48 hrs by sulforhodamine B assay; assay type: functional, cell-based; conditions: Homo sapiens, HFL1, 48 h
Outline: (§2)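 HFL-1 human fetal lung fibroblasts (DMEM, 10% FCS, passages 14–18) seeded at 8000 cells/well, attached overnight, then exposed to a range of concentrations for 48 h in triplicate. Cells were fixed with TCA and stained with 0.4% SRB, bound dye was solubilized in Tris, and OD was read at 570 nm relative to control.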

[3] = system: MCF7; assay: Cytotoxicity against human MCF7 cells assessed as cell growth at 10^-4 M after 48 hrs by sulforhodamine B assay relative to control; assay type: functional; conditions: MCF7, 48 h, read-out: Activity; outline: as §1
[4] = system: NCI-H460; assay: Cytotoxicity against human NCI-H460 cells assessed as cell growth at 10^-4 M after 48 hrs by sulforhodamine B assay relative to control; assay type: functional; conditions: NCI-H460, 48 h, read-out: Activity; outline: as §1
[5] = system: HFL1; assay: Antifibrotic activity in HFL1 cells assessed as inhibition of cell viability at >1 uM after 48 hrs by sulforhodamine B assay relative to control; assay type: functional; conditions: Homo sapiens, HFL1, 48 h; outline: as §2
[6] = system: HFL1; assay: Antifibrotic activity in HFL1 cells assessed as reduction in cell proliferation after 150 hrs by xCelligence analysis; conditions: Homo sapiens
[7] = Antioxidant activity assessed as inhibition of superoxide anion generation measured for 3 mins by nitro blue tetrazolium assay; assay type: physicochemical; conditions: for Emax: 0.05 h
Outline: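 Cell-free superoxide generated by xanthine (1 mM) and xanthine oxidase (0.11 U/mL), with NBT (50 µM) as detector. Compounds in DMSO were tested up to 10 µM, with DMSO held at 0.1%. NBT reduction rate (dA560/dt) was read spectrophotometrically over 3 min from the linear part.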

[8] = system: HFL1; assay: Antifibrotic activity in HFL1 cells assessed as reduction in maximum rate of cell proliferation after 150 hrs by xCelligence analysis; assay type: functional, cell-based; conditions: Homo sapiens
Outline: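 HFL-1 cells were seeded at 20,000/well and monitored by real-time impedance (xCelligence). Compound or DMSO vehicle was added at ~30 h, once attachment was maximal, and cells were followed for another 150 h. P150 was taken as the signal difference between 30 h and 180 h; Pdot was the maximum slope of the curve.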

[9] = Growth inhibition of human SW620 cells after 48 hrs by sulforhodamine B assay; assay type: functional; conditions: SW-620, 48 h
Outline: (§3)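 NCI ~60-cell-line panel with five 10-fold dilutions (10^-4 to 10^-8 M) and 48 h continuous exposure, using an SRB endpoint. Percentage growth was derived from time-zero, control and treated absorbances. […] Values are expressed as > or < when outside the tested range.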

[10] = Growth inhibition of human HCT116 cells after 48 hrs by sulforhodamine B assay; assay type: functional; conditions: HCT-116, 48 h
Outline: (§4)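 NCI ~60-cell-line panel with five 10-fold dilutions (10^-4 to 10^-8 M) and 48 h continuous exposure, using an SRB endpoint. Percentage growth was derived from time-zero, control and treated absorbances. Values are expressed as > or < when outside the tested range.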

[11] = Growth inhibition of human NCI60 cells after 48 hrs by sulforhodamine B assay; assay type: functional; conditions: NCI60, 48 h; for CC50: read-out: pLC50 (the source's name) (converted); for TGI: read-out: pTGI (converted); outline: as §4
[12] = Growth inhibition of human OVCAR3 cells after 48 hrs by sulforhodamine B assay; assay type: functional; conditions: OVCAR-3, 48 h; outline: as §3
[13] = system: MCF7; assay: Growth inhibition of human MCF7 cells after 48 hrs by sulforhodamine B assay; assay type: functional; conditions: MCF7, 48 h; outline: as §3
[14] = system: SR; assay: Growth inhibition of human SR cells after 48 hrs by sulforhodamine B assay; assay type: functional
Outline: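 NCI 60-cell-line panel, five-dose screen: cells inoculated and preincubated 24-48 h, then exposed continuously for 48 h to five 10-fold dilutions from 10^-4 to 10^-8 M. Protein measured by SRB staining at time zero, in untreated control and in treated wells.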

[15] = system: U-251; assay: Growth inhibition of human U251 cells after 48 hrs by sulforhodamine B assay; assay type: functional; conditions: U-251, 48 h; outline: as §3
[16] = system: MDA-MB-435; assay: Growth inhibition of human MDA-MB-435 cells after 48 hrs by sulforhodamine B assay; assay type: functional; conditions: MDA-MB-435, 48 h; outline: as §3
[17] = Growth inhibition of human RPMI8226 cells after 48 hrs by sulforhodamine B assay; assay type: functional; conditions: RPMI-8226, 48 h; outline: as §3
[18] = system: KM12; assay: Growth inhibition of human KM12 cells after 48 hrs by sulforhodamine B assay; assay type: functional; conditions: KM12, 48 h; outline: as §3
[19] = read-out: LC50 (the source's name)

Which growth at 100 µM [1] does the source give for O=C(CC1SC(Nc2ccc(O)cc2)=NC1=O)c1ccc(F)cc1 (racemic) here?
Its growth at 100 µM is 53%.

What about the IC50 [2] of the same compound?
Its IC50 is 190 nM.

What about the growth at 100 µM [3] of the same compound?
Its growth at 100 µM is 66%.

What about the growth at 100 µM [4] of the same compound?
Its growth at 100 µM is 62%.

And the Emax [5]?
Its Emax is 54.2%.

Which results are given for O=C1N=C(Nc2ccc(O)cc2)S/C1=C\c1ccc(Cl)cc1?
Activity [6]: Dose-dependent effect; IC50 [2]: 20 nM; Emax [5]: 46.1%

Which Activity [6] does the source give for CC(/C=N/N=C1\SC(CC(=O)Nc2cccc(C(F)(F)F)c2)C(=O)N1Cc1ccco1)=C\c1ccccc1 (mixture of isomers) here?
The Activity was “Dose-dependent effect”.

And the IC50 [2]?
Its IC50 is 30 nM.

What about the Emax [5] of the same compound?
Its Emax is 44.3%.

With CCC1S/C(=N\N=C/c2cccnc2)N(Cc2ccco2)C1=O (mixture of isomers) as the compound, how does the IC50 [2] read?
The IC50 was 210 nM.

What about the Emax [5] of the same compound?
Its Emax is 44.7%.

What does the source list for CC(=C/c1ccccc1)/C=C1\SC(N(C)c2ccc(O)cc2)=NC1=O?
Activity [6]: Dose-dependent effect; IC50 [7]: 3400 nM; Emax [7]: 55%; IC50 [2]: 10 nM; Emax [5]: 34%; Activity [8]: Dose-dependent effect

With O=C1N=C(Nc2ccc(O)cc2)S/C1=C\c1ccccc1 as the compound, how does the GI50 [9] read?
The GI50 was 470 nM.

What about the TGI [9] of the same compound?
The TGI was over 100000 nM.

And the CC50 [9, 19]?
The CC50 was over 100000 nM.

What about the GI50 [10] of the same compound?
Its GI50 is 320 nM.

What about the TGI [10] of the same compound?
Its TGI is over 100000 nM.

And the CC50 [10, 19]?
Its CC50 is over 100000 nM.

What about the GI50 [11] of the same compound?
The GI50 was 12900 nM.

And the CC50 [11]?
Its CC50 is 100000 nM.

What about the TGI [11] of the same compound?
Its TGI is 89100 nM.

What about the IC50 [2] of the same compound?
Its IC50 is 90 nM.

And the GI50 [12]?
Its GI50 is 710 nM.

And the TGI [12]?
Its TGI is over 100000 nM.

What about the CC50 [12, 19] of the same compound?
The CC50 was over 100000 nM.

And the GI50 [13]?
The GI50 was 250 nM.

And the TGI [13]?
Its TGI is over 100000 nM.

And the CC50 [13, 19]?
The CC50 was over 100000 nM.

What about the Emax [5] of the same compound?
The Emax was 23.8%.

What about the GI50 [14] of the same compound?
Its GI50 is 90 nM.

What about the CC50 [14, 19] of the same compound?
Its CC50 is over 100000 nM.

What about the GI50 [15] of the same compound?
Its GI50 is 680 nM.

What about the LC50 (concentration killing 50% of cells) [15] of the same compound?
The LC50 (concentration killing 50% of cells) was over 100000 nM.

What about the TGI [15] of the same compound?
The TGI was over 100000 nM.

And the GI50 [16]?
The GI50 was 210 nM.

What about the TGI [16] of the same compound?
The TGI was 920 nM.

And the CC50 [16, 19]?
Its CC50 is over 100000 nM.

What about the GI50 [17] of the same compound?
Its GI50 is 600 nM.

What about the TGI [17] of the same compound?
Its TGI is over 100000 nM.

What about the CC50 [17, 19] of the same compound?
The CC50 was over 100000 nM.

And the GI50 [18]?
Its GI50 is 870 nM.

What about the TGI [18] of the same compound?
Its TGI is over 100000 nM.

What about the CC50 [18, 19] of the same compound?
Its CC50 is over 100000 nM.

Which results are given for COc1ccc(/C=C2\SC(Nc3nnc(SCC(=O)Nc4ccc(Cl)cc4)s3)=NC2=O)cc1?
IC50 [7]: 810 nM; Emax [7]: 86.4%; IC50 [2]: 160 nM; Emax [5]: 53.8%

With O=C1N=C(Nc2ccc(O)cc2)S/C1=C1\C(=O)Nc2ccccc21 as the compound, how does the growth at 100 µM [1] read?
Its growth at 100 µM is 118%.

And the growth at 100 µM [3]?
The growth at 100 µM was 108%.

What about the growth at 100 µM [4] of the same compound?
The growth at 100 µM was 96%.

Which growth at 100 µM [1] does the source give for Cc1ccc2c(c1)/C(=C1/SC(N(C)c3ccc(O)cc3)=NC1=O)C(=O)N2 here?
The growth at 100 µM was 74%.

What about the IC50 [2] of the same compound?
Its IC50 is 70 nM.

And the growth at 100 µM [3]?
The growth at 100 µM was 89%.

And the growth at 100 µM [4]?
Its growth at 100 µM is 95%.

And the Emax [5]?
Its Emax is 31.3%.

For O=C1N=C(Nc2nccs2)S/C1=C1\C(=O)Nc2ccc(Br)cc21, which GI50 [11] is on record?
The GI50 was 95500 nM.

What about the CC50 [11] of the same compound?
Its CC50 is 100000 nM.

And the TGI [11]?
The TGI was 100000 nM.

What about the IC50 [7] of the same compound?
Its IC50 is 380 nM.

What about the Emax [7] of the same compound?
Its Emax is 67.4%.

For CCOc1cc(/C=C2\SC(Nc3nc4ccc(C)cc4s3)=NC2=O)ccc1O, which IC50 [7] is on record?
The IC50 was 6800 nM.

What about the Emax [7] of the same compound?
The Emax was 38.7%.

And the IC50 [2]?
The IC50 was 10 nM.

And the Emax [5]?
The Emax was 48.1%.

Which IC50 [7] does the source give for CN(C1=NC(=O)/C(=C/C(Cl)=C/c2ccc([N+](=O)[O-])cc2)S1)c1ccc(O)cc1 here?
The IC50 was 960 nM.

And the Emax [7]?
The Emax was 47.4%.
